From ChEMBL document CHEMBL3392996, “Non-transpeptidase binding arylthioether β-lactams active against Mycobacterium tuberculosis and Moraxella catarrhalis” (2015)
≈ marks a conversion by molar mass, not a printed value.

Key:
Format in all cases: functional
Moraxella catarrhalis [1] = assay: Antimicrobial activity against Moraxella catarrhalis clinical isolates incubated for 48 hrs by microdilution broth method
Summary of the method: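 Stocks in DMSO were diluted at least 10-fold into Mueller-Hinton broth, then 2-fold serially diluted in MH from 500 to 15.6 μg/ml. Bacteria were added, with DMSO-only dilution controls, and incubated at 37 °C for 48 h. Growth was scored at 24 and 48 h. MIC was the lowest concentration with no growth. Run in quadruplicate.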

Moraxella catarrhalis [2] = assay: Bactericidal activity against Moraxella catarrhalis clinical isolates incubated for 48 hrs by microdilution broth method and standard plating method
Summary of the method: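 Broth microdilution in Mueller-Hinton broth, 2-fold series from 500 to 15.6 μg/ml, with DMSO-only controls, 37 °C for 48 h. Wells showing no growth were plated (10 μL) on MH agar. MBC was the lowest concentration giving no growth on plating. Run in quadruplicate.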

[3] = test system: Mycobacterium tuberculosis; assay: Antimicrobial activity against Mycobacterium tuberculosis H37Rv incubated for 48 hrs by microdilution broth method

Row | Structure (SMILES) | MIC (Moraxella catarrhalis [1]) [µg/mL] | MBC (Moraxella catarrhalis [2]) [µg/mL] | MIC [3] [µg/mL]
1 | O=C1CC(Oc2ccc(C(F)(F)F)cc2)N1 (racemic) | 200 (≈ 865 µM) | 200 (≈ 865 µM) | 250 (≈ 1080 µM)
2 | O=C1CC(Sc2ccc(F)c(Cl)c2)N1 (racemic) | 12.5 (≈ 54 µM) | 25 (≈ 108 µM) | 25 (≈ 108 µM)
3 | CSc1ccc(SC2CC(=O)N2)cc1 (racemic) | 100 (≈ 444 µM) | 100 (≈ 444 µM) | > 100
4 | O=C1CC(Oc2ccc([N+](=O)[O-])cc2)N1 (racemic) | 50 (≈ 240 µM) | 50 (≈ 240 µM) | 25 (≈ 120 µM)
5 | O=C1CC(Sc2c(F)c(F)c(F)c(F)c2F)N1 (racemic) | 1.5 (≈ 5.57 µM) | 1.5 (≈ 5.57 µM) | > 100
6 | COc1ccc(SC2CC(=O)N2)cc1 (racemic) | 200 (≈ 956 µM) | > 200 | 100 (≈ 478 µM)
7 | O=C1CC(Sc2cccc3ccccc23)N1 (racemic) | 100 (≈ 436 µM) | > 200 | > 250
8 | O=C1CC(Sc2ccccc2F)N1 (racemic) | 200 (≈ 1010 µM) |  | 25 (≈ 127 µM)
9 | COc1ccccc1CNC(=O)N1C(=O)CC1Sc1ccc(F)cc1F (racemic) |  |  | ≥ 100
10 | COc1ccccc1SC1CC(=O)N1C(=O)NCc1ccccc1 (racemic) | 200 (≈ 584 µM) | 200 (≈ 584 µM) | 125 (≈ 365 µM)
11 | O=C1CC(Sc2cccc(F)c2)N1 (racemic) | > 200 |  | 100 (≈ 507 µM)
12 | O=C1CC(Sc2c(F)c(F)c(F)c(F)c2F)N1C(=O)NCc1ccccc1 (racemic) | 3.1 (≈ 7.7 µM) | 6.25 (≈ 15.5 µM) | > 100
13 | O=C1CC(Sc2cc(C(F)(F)F)cc(C(F)(F)F)c2)N1 (racemic) | 12.5 (≈ 39.7 µM) | 100 (≈ 317 µM) | > 100
14 | O=C1CCN1C(=O)NCc1ccccc1 | > 100 |  | > 100
15 | O=C1CC(Sc2ccccc2)N1C(=O)Nc1cccc2ccccc12 (racemic) |  |  | 25 (≈ 71.8 µM)
16 | COc1ccc(SC2CC(=O)N2C(=O)NCc2ccccc2)cc1OC (racemic) | 200 (≈ 537 µM) | > 200 | 250 (≈ 671 µM)
17 | O=C1CC([Se]c2ccccc2)N1C(=O)NCc1ccccc1 (racemic) | 50 (≈ 139 µM) | 50 (≈ 139 µM) | 25 (≈ 69.6 µM)
18 | O=C1CC(Sc2ccc(F)cc2F)N1 (racemic) | 1.5 (≈ 6.97 µM) | 3.13 (≈ 14.5 µM) | 3.13 (≈ 14.5 µM)
19 | COc1cccc(SC2CC(=O)N2)c1 (racemic) | 100 (≈ 478 µM) | > 200 | > 100
20 | O=C1CC(Sc2ccccc2)N1 (racemic) | > 200 |  | 25 (≈ 139 µM)
21 | CC(NC(=O)N1C(=O)CC1Sc1ccccc1)c1cccc2ccccc12 (racemic) | > 200 | > 200 | > 100
22 | COc1ccccc1SC1CC(=O)N1 (racemic) | 100 (≈ 478 µM) | > 200 | 250 (≈ 1190 µM)
23 | O=C1CC(Sc2ccc(F)c(Cl)c2)N1C(=O)NCc1ccccc1 (racemic) | 6.25 (≈ 17.1 µM) | 6.25 (≈ 17.1 µM) | 25 (≈ 68.5 µM)
24 | O=C1CC(Sc2ccc(Cl)cc2Cl)N1 (racemic) | 6.25 (≈ 25.2 µM) | 6.25 (≈ 25.2 µM) | 25 (≈ 101 µM)
25 | CSc1ccc(SC2CC(=O)N2C(=O)NCc2ccccc2)cc1 (racemic) |  |  | > 100
26 | COc1ccc(OC)c(SC2CC(=O)N2)c1 (racemic) | 100 (≈ 418 µM) | > 200 | 250 (≈ 1040 µM)
27 | C#CCCCC(=O)N1C(=O)CC1Sc1ccccc1 (racemic) | 100 (≈ 366 µM) | 100 (≈ 366 µM) | 45 (≈ 165 µM)
28 | COc1cccc(SC2CC(=O)N2C(=O)NCc2ccccc2)c1 (racemic) | 200 (≈ 584 µM) | 200 (≈ 584 µM) | 100 (≈ 292 µM)
29 | O=C1CC(Sc2ccccc2C(F)(F)F)N1C(=O)NCc1ccccc1 (racemic) | 25 (≈ 65.7 µM) | 25 (≈ 65.7 µM) | 125 (≈ 329 µM)
30 | O=C1CC(Sc2ccccc2)N1C(=O)NC1c2ccccc2-c2ccccc21 (racemic) |  |  | > 100
